Test results taken from ChEMBL document CHEMBL3044563, “Alternethanoxins A and B, polycyclic ethanones produced by Alternaria sonchi , potential mycoherbicides for Sonchus arvensis biocontrol” (2009).
Active and inactive are the calls of the source.

Columns and labels:
[1] = test system: Amaranthus retroflexus; assay: Phytotoxicity against Amaranthus rethroflexus assessed as necrotic lesion diameter at 2 mg/mL at 24 degC measured after 2 days by leaf disk-puncture assay; format: functional
Outline: (§1)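 Plants were raised in a greenhouse from underground shoot pieces or seeds. 10 mm disks were cut with a cork borer from well-expanded leaves, laid on moist filter paper and punctured centrally with a needle. Compound was predissolved in EtOH and diluted with water (final 5% v/v EtOH), and a 10 μL droplet was applied. Disks were incubated at 24 °C under a 12 h photoperiod, and necrotic lesion diameter (mm) was measured after 2 days.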

[2] = test system: Saccharomyces cerevisiae; assay: Antifungal activity against Saccharomyces cerevisiae at 100 ug/disk; format: functional, organism-based
Outline: (§2)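 Test organisms were S. cerevisiae (antifungal) and X. campestris, E. coli and B. subtilis (antibacterial). Compound applied to a disk at 100 μg per disk, following a previously described disk method.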

[3] = test system: Escherichia coli; assay: Antibacterial activity against Escherichia coli at 100 ug/disk; format: functional, organism-based; outline: as §2
[4] = test system: Xanthomonas campestris; assay: Antibacterial activity against Xanthomonas campestris at 100 ug/disk; format: functional, organism-based; outline: as §2
[5] = test system: Bacillus subtilis; assay: Antibacterial activity against Bacillus subtilis at 100 ug/disk; format: functional, organism-based; outline: as §2
[6] = test system: Phleum pratense; assay: Phytotoxicity against Phleum pratense (timothy grass) assessed as necrotic lesion diameter at 2 mg/mL at 24 degC measured after 2 days by leaf disk-puncture assay; format: functional; outline: as §1
[7] = test system: Elymus repens; assay: Phytotoxicity against Elymus repens (couch grass) assessed as necrotic lesion diameter at 2 mg/mL at 24 degC measured after 2 days by leaf disk-puncture assay; format: functional; outline: as §1
[8] = test system: Aegopodium podagraria; assay: Phytotoxicity against Aegopodium podagraria (bishop's weed) assessed as necrotic lesion diameter at 2 mg/mL at 24 degC measured after 2 days by leaf disk-puncture assay; format: functional; outline: as §1
[9] = test system: Convolvulus arvensis; assay: Phytotoxicity against Convolvulus arvensis assessed as necrotic lesion diameter at 2 mg/mL at 24 degC measured after 2 days by leaf disk-puncture assay; format: functional; outline: as §1
[10] = test system: Taraxacum officinale; assay: Phytotoxicity against Taraxacum officinale (dandelion) assessed as necrotic lesion diameter at 2 mg/mL at 24 degC measured after 2 days by leaf disk-puncture assay; format: functional; outline: as §1
[11] = test system: Calendula officinalis; assay: Phytotoxicity against Calendula officinalis assessed as necrotic lesion diameter at 2 mg/mL at 24 degC measured after 2 days by leaf disk-puncture assay; format: functional; outline: as §1
[12] = test system: Cirsium arvense; assay: Phytotoxicity against Cirsium arvense (Canada thistle) assessed as necrotic lesion diameter at 2 mg/mL at 24 degC measured after 2 days by leaf disk-puncture assay; format: functional; outline: as §1
[13] = test system: Sonchus arvensis; assay: Phytotoxicity against Sonchus arvensis (field sow-thistle) assessed as necrotic lesion diameter at 4 mg/mL at 24 degC measured after 2 days by leaf disk-puncture assay; format: functional; outline: as §1
[14] = test system: Sonchus arvensis; assay: Phytotoxicity against Sonchus arvensis (field sow-thistle) assessed as necrotic lesions at 1 mg/mL at 24 degC measured after 2 days by leaf disk-puncture assay; format: functional; outline: as §1
[15] = test system: Sonchus arvensis; assay: Phytotoxicity against Sonchus arvensis (field sow-thistle) assessed as necrotic lesions at 2 mg/mL at 24 degC measured after 2 days by leaf disk-puncture assay; format: functional; outline: as §1

Measured: Activity

COc1cccc2c1[C@H](O)Oc1c(O)cc(C(C)=O)c(O)c1-2 [ALTERNETHANOXIN A]
active: [14]
inactive: [2] | [3] | [4] | [5]
4 mm: [13]
1 mm: [1] | [6] | [7] | [8] | [9] | [10] | [11] | [12]

COc1ccc2oc3c(C(C)=O)cc(O)c4c3c2c1[C@@H](O)O4 [ALTERNETHANOXIN B]
active: [15]
2 mm: [13]
1 mm: [1] | [6] | [7] | [8] | [9] | [10] | [11] | [12]
inactive: [2] | [3] | [4] | [5]
